INS promoter act: activators of insulin promoter-driven GFP, primary screen, imaging, TRM-6 cells, eGFP reporter, cell count; plate-scaled: unstimulated 0, stimulated control 100; actives 0.81% (n = 130,000); activation, % at 2 µM;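 active = activation at 2 µM above a set limit, confirmed on inspection of the cell images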;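 also: share of cells whose green reporter signal exceeds an intensity cutoff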
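Test system: human fetal islet-derived TRM-6 cells with tamoxifen-inducible insulin promoter–eGFP reporter; schedule: overnight tamoxifen, then two-day compound incubation at 37 °C; measured by: high-content imaging of fixed cells with Hoechst nuclear stain; evaluation: percent cells above green-intensity threshold, converted to percent activation versus plate controls; control set: stimulated and unstimulated wells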
Numbers without * were called inactive; [ ] = another dose, or the depositor's remark. Many of the other results were omitted from the sample, so hits are more common in it than they were.

SMILES	INS promoter act
CC(C)(C)c1ccc(C(=O)N2CCCCCC2=O)cc1	584.6*
COc1ccc(-c2c(C)nn(-c3ccccc3)c2N)cc1	0.0
CC(=O)c1ccc(N2CCN(C(=O)CCCn3c(=S)[nH]c4cc5c(cc4c3=O)OCO5)CC2)cc1	136.4*
Cc1ccc(C(=O)N/C(N)=N/c2nc3ccccc3o2)cc1	-4.3
COc1ccccc1C(=O)Nc1sc2c(c1C(=O)NCc1ccco1)CCCC2	6.5
Cc1cccn2c(=O)c(C=NCCO)c(NCc3ccco3)nc12	9.1
Cc1cc(N=Nc2ccccc2)c(NCC(O)C(O)C(O)CO)cc1C (stereo not given)	-82.3
CC(=O)N1C2CCCCC2S[C@H]2CCCCC21 (stereo not given in full)	200.0*
Cc1ccc(S(=O)(=O)Nc2ccccc2C(N)=O)cc1	402.7*
CC(=O)c1ccc(OC(=O)c2cc3ccccc3oc2=O)cc1	5.3
COc1cc(C2NC(=O)C(C#N)=C(S)N2c2ccccc2)ccc1OC(C)C (stereo not given)	191.9
Cc1nn(C)c(Cl)c1CN1CCC(CO)(CC2CCCCO2)CC1 (stereo not given)	0.0
C=CCNc1nc(NCCN2CCOCC2)nc(N2CCOCC2)n1	493.3*
CCOC(=O)C1CCN(CCC(=O)Nc2ccc(F)cc2)CC1	7.7
COC(=O)C1CN(S(=O)(=O)c2ccccc2)CCN1S(=O)(=O)c1ccccc1 (stereo not given)	8.3
Cc1nnc(N2CCOCC2)c2nn(-c3cccc(Cl)c3)c(C)c12	233.3*
Cc1ccc(NC(=O)CN(C)C(=O)CSc2nc3ccccc3o2)cc1	2.8
COc1ccc(OCC(=O)N2N=C(C(F)F)CC2(O)C(F)F)cc1 (stereo not given)	-1.6
COc1ccccc1NS(=O)(=O)c1ccc(N/N=C(\C)C(C)C)c([N+](=O)[O-])c1	-8.8
Nc1c(C(=O)Nc2ccc(S(=O)(=O)N3CCCC3)cc2)sc2nc3ccc(OC(F)(F)F)cc3cc12	231.0*
Cc1nn(-c2ccccc2)c(C)c1/C=N/NC(=O)CSc1nnc(SCc2cccc3ccccc23)s1	0.0
Cc1c(Cl)cccc1-n1nnnc1-c1cccs1	-3.1
CC(C)(C)NC(=O)CN(C(=O)CS(=O)CC(=O)Nc1ccc(F)cc1)c1ccc2c(c1)OCCO2 (stereo not given)	-9.1
Cc1ccccc1OCC(=O)NCc1ccccc1	0.0
O=C1OC(C(=O)O)Cc2ccccc21 (stereo not given)	271.4
SMILES	INS promoter act
CCOc1cccc(CNc2ccc(O)cc2)c1OCc1ccc(Cl)cc1Cl	91.4*
COC(=O)c1sccc1NC(=O)Cc1ccc(Br)cc1	-3.4
Nc1nncn1C(=O)c1c(Cl)cccc1Cl	443.8*
COc1ccc(C(C)=O)cc1COc1ccc(-n2cnnn2)cc1	7.7
Cc1[nH]c(=O)[nH]c(=O)c1S(=O)(=O)N1CCCC1	0.0
Cc1nonc1NC(=O)CSc1nc2c(C)cccc2cc1C#N	809.1*
O=c1[nH]c(CN2CCN(Cc3ccc4c(c3)OCO4)CC2)nc2ccccc12	2.8
CC1CCCC(n2c(=S)[nH]c3ccccc3c2=O)C1C (stereo not given)	-7.0
Cc1c(N2C(=O)C(=O)/C(=C(/O)c3ccc(Cl)cc3)C2c2ccccc2)c(=O)n(-c2ccccc2)n1C (stereo not given)	3.3
COc1cccc(-n2nnnc2SCC(=O)c2cc(OC)ccc2OC)c1	7.4
Cc1cccc(C)c1N(CC(=O)N1CCN(c2ccccc2F)CC1)S(C)(=O)=O	6.7
O=C(NCc1ccccn1)c1ccc(Br)s1	528.6*
O=S(=O)(Cc1ccccc1)N1CCc2ccccc21	263.0
COC(=O)CCC(=O)Nc1cc(S(=O)(=O)Nc2ccc(Cl)cc2)ccc1N1CCOCC1	103.3
Cn1nc(C(=O)NCc2cccs2)c2ccccc2c1=O	76.0*
CCN(CC)S(=O)(=O)c1ccc(Cl)c(C(=O)OC)c1	2.7
O=C1NCCN1Cc1cccc(Cl)c1	0.0
CC[n+]1c(/C=C/Nc2ccccc2)oc2ccc(OC)cc21	455.6*
CCOC(=O)C1=C(C)Nc2ccccc2N=C1NC(=O)Cc1ccc(Cl)c(Cl)c1	190.5
Cc1ccc(Cn2nnc(C(=O)Nc3cc(C)ccc3C)c2N)cc1	5.7
Cc1nnc(N2CCN(C)CC2)c2nn(-c3ccc(Cl)cc3)c(C)c12	-3.4
NC(=O)c1ccccc1NS(=O)(=O)c1ccccc1	0.0
O=C(c1cc2cc(Cl)ccc2oc1=O)N1CCCC1	293.8
C#Cc1ccc(C(=O)Nc2ccc(N3CCC(C)CC3)c(C(N)=O)c2)cc1	-7.7
Oc1cc2c(cc1CN1CCN(c3cccc(C(F)(F)F)c3)CC1)CCC2	81.6*
SMILES	INS promoter act
O=C(NCC1CCCO1)c1onc(CSc2ccc(F)c(F)c2)c1C(=O)O (stereo not given)	2.7
CC(C)=NOCc1ccc(-c2cn([C@@H]3COC[C@H]3O)nn2)cc1	4.8
NS(=O)(=O)c1cccnc1Nc1c(Cl)cccc1Cl	-6.7
NS(=O)(=O)c1ccc(NC(=O)C2COc3ccccc3O2)cc1 (stereo not given)	4.2
CCOC(=O)c1nn(-c2ccccc2)c2nc(-c3ccc(OC)cc3)c(C#N)c(=O)n12	6.7
CCOC(=O)C1=C(C)Nc2ccccc2N=C1NC(=O)Cc1ccc(Br)cc1	222.6*
c1ccc(-c2csc3ncnc(N4CCc5ccccc5C4)c23)cc1	0.0
CC[n+]1c(/C=C/C=C/N(C(C)=O)c2ccccc2)sc2cc(OC)ccc21	270.4*
O=C(CSc1nnnn1-c1cccc2c1CCCC2)N1CCCCC1	205.6
Cc1c(C(=O)NN)nn(-c2ccc(Cl)cc2)c(=O)c1C#N	0.0
Clc1cccc(/C=N/Nc2nnc(Cl)c3ccccc23)c1	9.3
C=CCn1nnc2sc3c(c2c1=O)CCC(C)C3 (stereo not given)	0.0
Cc1ccc(S(=O)(=O)NC(N)=NCCc2ccc(Cl)cc2)cc1C	0.0
Cc1cc(NC(=O)CSc2nc(-c3ccccc3)cs2)no1	103.4
CCCCNC(=O)c1ccc(CS(=O)(=O)Cc2ccccc2F)o1	-8.3
CCOc1ccccc1CN1CCN(S(C)(=O)=O)CC1	0.0
Cn1c(=S)ccc2ccccc21	0.0
O=S(=O)(Nc1cc(C(F)(F)F)ccc1N1CCOCC1)c1ccc2ccccc2c1	385.7*
CCN1CCN(c2nc3ccccc3nc2C(C#N)C(=O)OC2CCCCC2)CC1 (stereo not given)	-7.7
CC(Sc1nc2ccccc2[nH]1)C(=O)Nc1ccccc1F (stereo not given)	8.3
CC(C)c1noc2ncc(C(=O)c3cc(Cl)cc(Cl)c3O)cc12	3.6
CCOC(=O)C1CN(S(=O)(=O)c2cccc(C(F)(F)F)c2)c2cc(CC(=O)OC)ccc2O1 (stereo not given)	-6.7
CN(C)S(=O)(=O)c1cccc(NC(=O)Cn2cc(C(F)(F)F)cc(Cl)c2=O)c1	6.7
Cc1cc(N2C(=O)CC(C(C)c3ccccc3)C2=O)no1 (stereo not given)	3.4
CCCCc1ccc(S(=O)(=O)N2CCN(C(=O)c3ccco3)CC2)cc1	7.1
O=C(COc1ccc(Cl)cc1)NCc1cn2cc(Cl)ccc2n1	-2.7
CC(C)N1C(=O)CCC1C(=O)NCc1cccs1 (stereo not given)	0.0

From PubChem
